Experiments:
Rattus norvegicus = assay: Tested for diarrheal side effects in rats by intragastric administration; assay type: functional; conditions: po
Procedure, shortened: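 Adult male Charles River rats (210–230 g), individually housed, fasted 24 h with water ad libitum. Logarithmically graded prostaglandin doses given orally, N = 6–12 per group. Diarrhea scored all-or-none for 8 h after dosing. ED50 and 95% confidence intervals by logistic regression.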

Canis familiaris = assay: Tested for gastric antisecretory activity in dogs by intrapouch administration; assay type: functional; conditions: Canis lupus familiaris, Stomach
Procedure, shortened: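 Adult female beagles (6–11 kg) with Pavlov pouches; after a 30-min basal collection, drug given into the pouch via Thomas cannula in pH 7.4 isoosmotic phosphate buffer with up to 20% ethanol. Fed 10–12 oz canned food 30 min later. Gastric juice collected at 30-min intervals for 4 h; acid output = volume × acidity. Percent reduction from control over 2–5 doses, 2–7 dogs/dose. ED50 by linear regression, 95% limits by Fieller's method.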

| SMILES | ED50 (Rattus norvegicus) | ED50 (Canis familiaris) |
| --- | --- | --- |
| COC(=O)CC/C=C\CC[C@H]1C(=O)C[C@@H](O)[C@@H]1/C=C/C[C@@](C)(O)/C=C/C1=CCCC1 | > 3160 µg/kg | 0.02 µg/kg |
| COC(=O)CC/C=C\CC[C@H]1C(=O)C[C@@H](O)[C@@H]1/C=C/C[C@@](C)(O)/C=C/C1(C)CC1 | 1340 µg/kg | 0.02 µg/kg |
| COC(=O)CC/C=C\CC[C@H]1C(=O)C[C@@H](O)[C@@H]1/C=C/C[C@@](C)(O)/C=C/C1CC1 | 402 µg/kg | 0.1 µg/kg |
| COC(=O)CC/C=C\CC[C@H]1C(=O)C[C@@H](O)[C@@H]1/C=C/C[C@@](C)(O)/C=C/C1=CCCCC1 | > 3160 µg/kg | 0.3 µg/kg |
| COC(=O)CC/C=C\CC[C@H]1C(=O)C[C@@H](O)[C@@H]1/C=C/C[C@@](C)(O)/C=C/C1CCCC1 | 1950 µg/kg | 0.3 µg/kg |
| COC(=O)CC/C=C\CC[C@H]1C(=O)C[C@@H](O)[C@@H]1/C=C/C[C@@](C)(O)/C=C/C1CCC1 | 530 µg/kg | 0.05 µg/kg |
| COC(=O)CC/C=C\CC[C@H]1C(=O)C[C@@H](O)[C@@H]1/C=C/CC(C)(O)CCC1=CCCC1 (stereo partly specified) | 1180 µg/kg | 0.1 µg/kg |
| COC(=O)CC/C=C\CC[C@H]1C(=O)C[C@@H](O)[C@@H]1/C=C/C[C@@](C)(O)C#CC1=CCCC1 | > 3160 µg/kg | 2.8 µg/kg |

Source: ChEMBL document CHEMBL1124982, “Chemistry and structure-activity relationships of C-17 unsaturated 18-cycloalkyl and cycloalkenyl analogues of enisoprost. Identification of a promising new antiulcer prostaglandin” (1990)
